Here are results for 19 compounds from ChEMBL document CHEMBL3421547, “Novel myricetin derivatives: Design, synthesis and anticancer activity” (Eur J Med Chem, 2015).

The structures appear in SMILES notation. pIC50: −log10 of the molar value. Activity calls are given as the source filed them. No cut-off for these calls is given here.

Assay [1] has as its target Telomerase reverse transcriptase (Homo sapiens, UniProt O14746). In words: Inhibition of telomerase in human MDA-MB-231 cells after 24 hrs by TRAP-PCR-ELISA. It is filed as cell-based. The method, boiled down:
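MDA-MB-231 cells grown in DMEM with 10% FBS plus penicillin/streptomycin, 5 × 10^4 seeded in T25 flasks and allowed to adhere. Treated 24 h at 60, 20, 6.67, 2.22, 0.74, 0.25 and 0.082, with staurosporine included. Lysed in RIPA 30 min on ice, supernatant taken after 12,000 g spin at 4 °C. Telomerase read by TRAP-PCR-ELISA kit at 490 nm; mean ± SD.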

For a further assay, the system named is SGC-7901. In words: Cytotoxicity against human SGC7901 cells after 48 hrs by MTT assay. The conditions noted are these: SGC-7901, 48 h. Background: Formazan colour is commonly taken as a measure of viable cells.
In a further assay the test system is MGC-803. In words: Cytotoxicity against human MGC803 cells after 48 hrs by MTT assay. The conditions noted are these: MGC-803, 48 h.
Another assay concerns Bcap37. Briefly: Cytotoxicity against human Bcap37 cells after 48 hrs by MTT assay. Particulars: Bcap37, 48 h.
The test system of assay [2] is MDA-MB-231. Briefly: Cytotoxicity against human MDA-MB-231 cells after 48 hrs by MTT assay. Particulars: MDA-MB-231, 48 h.
For assay [3], the system named is MDA-MB-231. Briefly: Cell cycle arrest in human MDA-MB-231 cells assessed as accumulation at G2 phase at 1 uM after 48 hrs by flow cytometry (reference value: 34.6 +/- 0.31%). It is filed as functional.
Assay [4] has as its system MDA-MB-231. In words: Antiproliferative activity against human MDA-MB-231 cells assessed as cell distortion at 1 to 10 uM after 24 to 72 hrs by inverted microscopic analysis. The class given is functional, cell-based. The method, boiled down: (§1)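 MDA-MB-231 seeded at 3 × 10^4 cells/mL in DMEM with 10% FBS and grown 24 h at 37 °C, 5% CO2. Compounds in DMSO added (final DMSO ≤0.1%) at 1 and 10 concentrations for 24, 48 and 72 h. Morphology observed by inverted microscope and photographed in randomly chosen fields.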

Assay [5] concerns MDA-MB-231. In words: Down regulation of TERT protein expression in human MDA-MB-231 cells at 1 uM after 48 hrs by Western blotting analysis. The class given is functional, cell-based. Put shortly: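 MDA-MB-231 cells treated 48 h, with AZT (3.0 mmol/L) as reference. Cells lysed in RIPA and protein measured by BCA; 30 or 50 total protein run on SDS-PAGE and blotted to PVDF. Primary antibodies applied 1 h in TBS/Tween-20 with 3% Marvel (anti-TERT 1:500, β-actin loading control). HRP secondaries, ECL detection.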

Assay [6] concerns MDA-MB-231. Briefly: Cell cycle arrest in human MDA-MB-231 cells assessed as accumulation at G0/G1 phase at 1 uM after 48 hrs by flow cytometry (reference value: 40.5 +/- 0.38%). It is filed as functional.
Assay [7] concerns MDA-MB-231. Briefly: Cell cycle arrest in human MDA-MB-231 cells assessed as accumulation at S phase at 1 uM after 48 hrs by flow cytometry (reference value: 34.6 +/- 0.31%). It is filed as functional. (In general: In flow cytometry, cells or beads pass a laser one at a time.)
The test system of assay [8] is MDA-MB-231. In words: Down regulation of p65 protein expression in human MDA-MB-231 cells at 1 uM after 48 hrs by Western blotting analysis. It is filed as functional, cell-based. In general terms: In western blotting, separated proteins are transferred to a membrane and probed.
Assay [9] concerns MDA-MB-231. Briefly: Antiproliferative activity against human MDA-MB-231 cells assessed as breaking and crack at 1 to 10 uM after 24 to 72 hrs by inverted microscopic analysis. The class given is functional, cell-based. The method, boiled down:
as §1

Chain of Telomerase reverse transcriptase (O14746 whole entry): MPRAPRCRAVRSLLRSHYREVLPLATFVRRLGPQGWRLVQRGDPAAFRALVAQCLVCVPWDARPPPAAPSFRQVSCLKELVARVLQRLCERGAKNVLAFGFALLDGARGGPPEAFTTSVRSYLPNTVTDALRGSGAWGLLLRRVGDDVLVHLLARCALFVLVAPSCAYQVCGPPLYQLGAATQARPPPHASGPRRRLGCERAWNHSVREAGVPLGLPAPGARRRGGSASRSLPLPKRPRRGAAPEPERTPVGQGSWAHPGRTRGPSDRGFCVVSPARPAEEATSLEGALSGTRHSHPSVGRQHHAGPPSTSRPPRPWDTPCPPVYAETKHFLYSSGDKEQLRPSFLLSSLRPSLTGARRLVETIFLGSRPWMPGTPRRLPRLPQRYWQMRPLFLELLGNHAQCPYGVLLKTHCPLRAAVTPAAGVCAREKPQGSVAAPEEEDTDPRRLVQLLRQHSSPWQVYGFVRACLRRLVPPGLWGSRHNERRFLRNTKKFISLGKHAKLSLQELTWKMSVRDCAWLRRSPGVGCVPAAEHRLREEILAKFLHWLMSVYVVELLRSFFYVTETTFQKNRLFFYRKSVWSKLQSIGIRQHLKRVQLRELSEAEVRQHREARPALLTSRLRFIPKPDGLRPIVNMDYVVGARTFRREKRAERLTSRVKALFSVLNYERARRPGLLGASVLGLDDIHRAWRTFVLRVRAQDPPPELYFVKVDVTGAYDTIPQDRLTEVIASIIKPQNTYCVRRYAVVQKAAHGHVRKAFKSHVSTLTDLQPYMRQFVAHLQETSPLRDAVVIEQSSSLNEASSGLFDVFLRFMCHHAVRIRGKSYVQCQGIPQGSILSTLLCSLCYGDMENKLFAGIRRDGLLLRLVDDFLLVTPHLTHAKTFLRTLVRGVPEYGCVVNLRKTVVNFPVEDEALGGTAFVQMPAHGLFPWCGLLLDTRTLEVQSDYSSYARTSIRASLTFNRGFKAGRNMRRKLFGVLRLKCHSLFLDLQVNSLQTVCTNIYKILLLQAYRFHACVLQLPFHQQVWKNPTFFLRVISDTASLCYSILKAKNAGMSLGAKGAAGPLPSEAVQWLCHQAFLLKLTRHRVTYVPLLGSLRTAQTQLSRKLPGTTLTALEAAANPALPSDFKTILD

For `COc1cc(OC)c2c(=O)c(OCCCN3CCCCC3)c(-c3cc(OC)c(OC)c(OC)c3)oc2c1`, the negative logarithm of the IC50 (pIC50) (in general, −log10 of the IC50, conventionally taken in molar units) in assay [1] was 5.51; in the assay on SGC-7901, 4.78; in the assay on MGC-803 it was 5.00; with Bcap37 it was 5.53; in the assay on MDA-MB-231 [2], 5.67.

For `COc1cc(OC)c2c(=O)c(OCC(=O)N/N=C/c3ccco3)c(-c3cc(OC)c(OC)c(OC)c3)oc2c1`, the values for the Activity in the assay on MDA-MB-231 [3], in the assay with MDA-MB-231 [6] and in the assay with MDA-MB-231 [7] were 27.4%, 44.3% and 28.4%, respectively. In addition, the pIC50 in assay [1] is 6.04; with SGC-7901, 5.24; with MGC-803, 5.22; with Bcap37 it was 5.51; with MDA-MB-231 [2], 5.73. The outcome in the assay with MDA-MB-231 [4], in the assay with MDA-MB-231 [5] and in the assay with MDA-MB-231 [8] was Active.

In the case of `CC[n+]1c(-c2ccccc2)c2cc(N)ccc2c2ccc(N)cc21` [HOMIDIUM BROMIDE], the pIC50 in assay [1] was 5.63.

For `C/C(=C\C(=O)Nc1ccccc1C(=O)O)c1ccc2ccccc2c1`, in assay [1], the negative logarithm of the IC50 (pIC50) was 6.77.

Take `COc1cccc2c1C(=O)c1c(O)c3c(c(O)c1C2=O)C[C@@](O)(C(=O)CO)C[C@@H]3O[C@H]1C[C@H](N)[C@H](O)[C@H](C)O1` [DOXORUBICIN]: in the assay on MDA-MB-231 [9], the result was Active. Moreover, the pIC50 was 5.46 in the assay with SGC-7901, 5.49 with MGC-803, 5.54 in the assay on Bcap37 and 5.70 with MDA-MB-231 [2].

For the compound `COc1cc(OC)c2c(=O)c(OCCCN3CCN(C)CC3)c(-c3cc(OC)c(OC)c(OC)c3)oc2c1`, the pIC50 in assay [1] was 4.71; in the assay on Bcap37 it was 4.42; in the assay on MDA-MB-231 [2], 4.52.

As for `COc1cc(OC)c2c(=O)c(OCC(=O)N/N=C/c3ccccn3)c(-c3cc(OC)c(OC)c(OC)c3)oc2c1`, the pIC50 was 4.79 with SGC-7901, 4.81 in the assay on MGC-803, 4.73 with Bcap37 and 5.00 in the assay with MDA-MB-231 [2].

Take `CCN(CC)CCCCOc1c(-c2cc(OC)c(OC)c(OC)c2)oc2cc(OC)cc(OC)c2c1=O`: the pIC50 in assay [1] was 4.39; with MDA-MB-231 [2], 4.89.

On to `COc1cc(OC)c2c(=O)c(OCCCCN3CCN(C)CC3)c(-c3cc(OC)c(OC)c(OC)c3)oc2c1`, for which the pIC50 in the assay on SGC-7901 is 5.16; in the assay on MGC-803 it was 4.91; in the assay on Bcap37, 5.38; in the assay on MDA-MB-231 [2] it was 5.41.

Regarding `COc1cc(OC)c2c(=O)c(OCCCCN3CCCCC3)c(-c3cc(OC)c(OC)c(OC)c3)oc2c1`, the negative logarithm of the IC50 (pIC50) in assay [1] was 5.70; with SGC-7901 it was 5.22; in the assay on MGC-803, 4.57; with Bcap37, 5.58; in the assay on MDA-MB-231 [2], 5.52.

On to `COc1cc(OC)c2c(=O)c(OCCCN3CCCC3)c(-c3cc(OC)c(OC)c(OC)c3)oc2c1`, for which the pIC50 in assay [1] is 4.54; in the assay on MGC-803 it was 4.49.

As for `CCN(CC)CCCOc1c(-c2cc(OC)c(OC)c(OC)c2)oc2cc(OC)cc(OC)c2c1=O`, the pIC50 in assay [1] is 4.45; in the assay on SGC-7901 it was 4.25; with MGC-803, 4.40; in the assay with Bcap37 it was 4.37.

As for `COc1cc(OC)c2c(=O)c(OCC(=O)N/N=C/c3ccccc3F)c(-c3cc(OC)c(OC)c(OC)c3)oc2c1`, the negative-log IC50 (pIC50) was 5.74 in assay [1]; 5.11 in the assay on SGC-7901; 5.56 in the assay with MGC-803; 5.39 with Bcap37; 5.47 in the assay on MDA-MB-231 [2].

With `COc1cc(OC)c2c(=O)c(OCCCN3CCOCC3)c(-c3cc(OC)c(OC)c(OC)c3)oc2c1`, the negative logarithm of the IC50 (pIC50) is 4.95 with SGC-7901, 4.68 in the assay on MGC-803, 5.33 in the assay on Bcap37 and 5.54 with MDA-MB-231 [2].

Consider `COc1cc(OC)c2c(=O)c(OCC(=O)N/N=C/c3sccc3C)c(-c3cc(OC)c(OC)c(OC)c3)oc2c1`, for which the pIC50 is 4.99 with SGC-7901, 5.11 with MGC-803, 5.08 in the assay with Bcap37 and 5.35 in the assay on MDA-MB-231 [2].

Consider `COc1cc(OC)c2c(=O)c(OCCCCN3CCCC3)c(-c3cc(OC)c(OC)c(OC)c3)oc2c1`, for which the pIC50 was 4.57 with SGC-7901, 4.73 in the assay with MGC-803, 4.74 in the assay on Bcap37 and 4.98 in the assay with MDA-MB-231 [2].

`COc1cc(OC)c2c(=O)c(OCC(=O)N/N=C/c3ccc(C)cc3)c(-c3cc(OC)c(OC)c(OC)c3)oc2c1`: the pIC50 was 5.00 in the assay on SGC-7901, 5.45 in the assay on MGC-803, 5.29 in the assay with Bcap37 and 5.34 in the assay with MDA-MB-231 [2].

For the compound `COc1cc(OC)c2c(=O)c(OCCCCN3CCOCC3)c(-c3cc(OC)c(OC)c(OC)c3)oc2c1`, the negative logarithm of the IC50 (pIC50) was 4.90 in the assay with SGC-7901, 4.69 in the assay on MGC-803, 5.28 with Bcap37 and 5.38 with MDA-MB-231 [2].

For the compound `COc1cc(OC)c2c(=O)c(OCC(=O)N/N=C/c3ccc[nH]3)c(-c3cc(OC)c(OC)c(OC)c3)oc2c1`, the pIC50 with SGC-7901 is 5.06; in the assay on MGC-803, 5.25; in the assay with Bcap37 it was 5.15; in the assay on MDA-MB-231 [2], 5.43.
